Measurements published in ChEMBL document CHEMBL3045566, “Phytochemicals from Cunninghamia konishii Hayata act as antifungal agents” (2012).

What was measured:
Format in all cases: functional
[1] = system: Trametes versicolor; assay: Antifungal activity against Trametes versicolor BCRC 35253 wood decay fungi assessed as reduction of fungi mycelium growth at 100 ug/ml
Method in brief: (§1)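 Fungi kept on potato dextrose agar at 4 °C. Samples dissolved in 150 μL ethanol and mixed into 15 mL PDA to give the final concentration. A 5 mm mycelial plug from the culture edge was placed centrally on each 9-cm plate. Plates were held in the dark at 26 ± 2 °C and 70% RH. Antifungal index was scored once control plates without test material were fully overgrown.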

[2] = system: Lenzites betulinus; assay: Antifungal activity against Lenzites betulinus BCRC 35296 assessed as reduction of fungi mycelium growth at 100 ug/ml; method in brief: as §1
[3] = system: Laetiporus sulphureus; assay: Antifungal activity against Laetiporus sulphureus BCRC 35305 (wood decay fungi) assessed as reduction of fungi mycelium growth at 100 ug/ml; method in brief: as §1
[4] = system: Gloeophyllum trabeum; assay: Antifungal activity against Gloeophyllum trabeum BCRC 31614 (wood decay fungi) assessed as reduction of fungi mycelium growth at 100 ug/ml; method in brief: as §1

| Structure (SMILES) | inhibition at 100 µg/mL [1] [%] | inhibition at 100 µg/mL [2] [%] | inhibition at 100 µg/mL [3] [%] | inhibition at 100 µg/mL [4] [%] |
| --- | --- | --- | --- | --- |
| C[C@@H]1CC[C@H]2C(C)(C)[C@H]3C[C@@]12CC[C@@]3(C)O [CEDROL] | 74.8 | 95.5 | 100 | 68.3 |
| CCCCCCCCCC[N+](C)(C)CCCCCCCCCC [DIDECYLDIMETHYLAMMONIUM CHLORIDE] | 100 | 100 | 100 | 100 |
| C=CC(=C)CC[C@@H]1[C@@]2(C)CCCC(C)(C)[C@@H]2CC[C@@]1(C)O [ISOABIENOL] | 27.8 | 25.6 | 8.2 | 6.8 |
| CC1=C[C@@H]2[C@@H](CC1)[C@@](C)(O)CC[C@H]2C(C)C [T-CADINOL] | 51.4 | 100 | 100 | 100 |
| CC1=C[C@H]2[C@H](C(C)C)CC[C@](C)(O)[C@H]2CC1 [T-MUUROLOL] | 39.5 | 100 | 100 | 100 |
